Compound activity: PubChem, The Scripps Research Institute Molecular Screening Center
Rows were chosen to be rich in hits. Some 2.3% of all compounds tested hit in one or more screens of this group.
ADAM17 inh – ADAM17 inhibition, QFRET primary screen; P78536; recombinant ADAM17, EDANS/DABCYL FRET peptide cleavage; AID 720648; inhibition, % at 6.95 µM; hit rate 0.83% among 370,000;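 active = inhibition above the mean of compounds lying between control limits plus 3 SD, set per campaign, cut at about 8.5% in these data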;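 note: 0% = DMSO-only wells as the low control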
PLC-beta3 inh – PLC-beta3 (human) inhibition, primary screen; Q01970; Purified PLC-beta3, fluorogenic substrate, fluorescence; inhibition, % at 12.2 µM; hit rate 0.18% among 370,000; in the data active = inhibition above about 11%;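 note: 0% = median of compound wells on plate and 100% = full blocker control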
Tn7 DDE FP – inhibitors of Tn7 peptide binding to human fibrin DD(E) | P02675 | hit rate 0.13% among 370,000 | inhibition, % at 8.3 µM | FP displacement of FITC-Tn7 peptide from fibrin DD(E); 0% = median of compound wells per plate;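 active = inhibition above the mean of compounds falling within the control limits plus 3 SD of them, cut at about 14% in these data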;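 note: 0% = plate median of compound wells and 100% = 10 µM Aha-Tn7 peptide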
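Assay system: Fibrin-DD(E) protein isolated from polymerized human fibrin clots; read-out basis: percent inhibition; medium: Tris/NaCl/CaCl2 buffer, pH 7.8; signal: FP measurement; incubation: 10 min plus 3 h, room temperature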
PLC-gamma1 inh – inhibitors of human phospholipase C gamma1. P19174. purified PLC-gamma1, fluorogenic substrate, fluorescence. inhibition, % at 12.2 µM. hit rate 0.84% among 370,000. AID 720700
ADAM10 inh – inhibitors of human ADAM10. O14672. hit rate 0.62% among 370,000. inhibition, % at 7 µM. recombinant ADAM10, EDANS/DABCYL FRET peptide cleavage, 3 h;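 active = inhibition above a per-campaign cutoff equal to the mean of compounds falling between control-based bounds plus 3 SD, cut at about 20% in these data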;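 note: 0% = DMSO wells while the 100% control is not disclosed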
Target sequence (O14672 214-748 limits assumed): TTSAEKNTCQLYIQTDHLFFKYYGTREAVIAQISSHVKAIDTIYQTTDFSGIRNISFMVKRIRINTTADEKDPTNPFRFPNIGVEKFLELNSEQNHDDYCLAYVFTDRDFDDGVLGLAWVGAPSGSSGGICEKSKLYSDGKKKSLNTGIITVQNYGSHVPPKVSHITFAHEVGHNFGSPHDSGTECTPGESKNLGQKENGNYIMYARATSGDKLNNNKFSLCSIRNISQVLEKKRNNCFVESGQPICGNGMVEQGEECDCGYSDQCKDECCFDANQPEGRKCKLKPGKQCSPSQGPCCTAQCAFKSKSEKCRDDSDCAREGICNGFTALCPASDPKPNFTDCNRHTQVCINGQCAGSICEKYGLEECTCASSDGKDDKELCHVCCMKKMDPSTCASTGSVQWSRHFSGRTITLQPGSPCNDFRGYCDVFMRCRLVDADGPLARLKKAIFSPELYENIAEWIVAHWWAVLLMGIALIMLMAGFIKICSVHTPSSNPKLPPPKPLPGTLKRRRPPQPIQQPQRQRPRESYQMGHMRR
Tn6 DDE FP – disrupts Tn6 cyclic peptide binding to fibrin D-Dimer-E complex | P02675 | Fibrin DD(E) TRITC-Tn6 fluorescence polarization displacement | inhibition, % at 8.3 µM | hit rate 0.21% among 370,000;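 active = inhibition above a per-campaign cutoff: mean of compounds within control limits plus 3 SD, cut at about 15% in these data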;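 note: 0% = median of all compound wells on the plate and 100% = blocking peptide control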
PLCg1 ctr – inhibits human PLC-gamma1 in PLC-beta3 counter-screen. shares compounds with PLC-gamma1 inh. purified PLC-gamma1, fluorogenic substrate, fluorescence. hit rate 3.1% among 3,300. inhibition, % at 12.3 µM
PLCb3 confirm – human PLC-beta3 inhibition, confirmation; shares compounds with PLC-gamma1 inh; purified PLC-beta3, fluorogenic substrate fluorescence; inhibition, % at 12.3 µM; hit rate 1% among 3,300; AID 743261; in the data active = inhibition above about 11%
The depositor's hits bear a star; . = no result shown. Cut-off read from the data, not from the text of the source, unless noted: active = inhibition above about 9.5%; inactive = the rest.

SMILES	ADAM17 inh	PLC-beta3 inh	Tn7 DDE FP	PLC-gamma1 inh	ADAM10 inh	Tn6 DDE FP	PLCg1 ctr	PLCb3 confirm
COc1ccc(-c2csc(=NCCO)n2-c2ccccc2)cc1	-6	-4	0	10.0*	8	-6	-3	-1
C=CCN(C)C(C#CCCCC)c1ccccc1 (centres undefined)	-7	-1	4	0	-4	1	.	.
CC1=CCn2c(=O)c3ccccc3c(=O)n2C1	2	1	-7	11*	11	-3	8	2
COc1ccccc1NC(=O)C(=N\O)/C(C)=N/O	7	4	-13	11*	6	-2	-6	0
Cn1c(C(O)c2ccc(Cl)cc2)nc(Cl)c1Cl (centres undefined)	2	2	-4	11*	-4	1	-8	-1
COC(=O)C1CN(Cc2ccc(OC)cc2)CCS(=O)(=O)N1Cc1ccc(C)cc1 (centres undefined)	-4	0	-4	0	-2	-2	.	.
N/C(CSc1ncccc1C(F)(F)F)=N\O	1	-2	-3	9.8*	-2	0	1	4
Cc1c(C(=O)OCC(=O)c2c(N)n(CC(C)C)c(=O)n(C)c2=O)oc2ccccc12	1	46*	-1	4	6	-3	-6	-4
COc1cccc(-n2c(C)nnc2SCC#N)c1	6	13*	-3	12*	11	-1	-4	-1
O=C(CSc1nnc(NC(=O)c2ccc(F)cc2)s1)NCc1ccco1	-11	-8	6	4	-15	3	.	.
CCSc1cc(C)nc2ncnn12	5	14*	-1	13*	9	-4	-13	-6
O=C(NCc1ccc(F)cc1)C(C(=O)NCc1ccc(F)cc1)c1ncc(C(F)(F)F)cc1Cl	6	8	3	13*	0	-6	-1	1
Cc1ccccc1CN(C)C[C@H]1OCc2cnnn2CCCC(=O)N([C@@H](C)CO)C[C@@H]1C	0	-1	0	2	-2	0	.	.
Cc1cccc[n+]1CC(=O)Nc1ccc([N+](=O)[O-])cc1Cl	8	7	-3	14*	12	-1	-3	0
O=C(CSc1ncnc2sc3c(c12)CCCC3)Nc1ccc(Oc2ccccc2)cc1	1	4	-6	8	0	6	.	.
CC(C)C[C@@H](NC(=O)OC(C)(C)C)C(=O)N1O[C@]23C=C[C@]14C[C@@H](O)CC[C@]4(C)C2CC[C@]1(C)[C@@H]([C@H](C)/C=C/[C@H](C)C(C)C)CC[C@H]13 (some centres undefined)	-1	1	-4	2	-128	-5	.	.
C=CCN(Cc1ccc2c(c1)OCO2)C(C#CC1CC1)C(C)C (centres undefined)	-4	0	-7	1	-4	-3	.	.
Cc1ccc(NC(=O)COc2cccc3ccc(C)nc23)c(Br)c1	1	1	-12	13*	7	-3	-8	-5
O=C1NC(c2ccc(-c3ccccc3[N+](=O)[O-])o2)C(C(=O)c2ccccc2)C(O)(C(F)(F)F)N1 (centres undefined)	0	11*	-2	-2	2	2	-51	-35
CCc1ccc(N2CC(C(=O)Nc3ccc(OC)c(S(=O)(=O)N4CCOCC4)c3)CC2=O)cc1 (centres undefined)	1	3	-1	0	0	-7	.	.
Cc1onc(-c2c(Cl)cccc2Cl)c1C(=O)Nc1ccc2c(c1)OCCO2	1	1	5	2	-6	-6	.	.
Clc1ccc(SCCCCN2CCOCC2)cc1	5	9	0	14*	7	-7	0	2
Cc1ccc(C(=O)NCCCN2CCOCC2)cc1S(=O)(=O)N1CCOCC1	5	-1	4	10*	8	1	-7	-2
O=C(CCc1nc(-c2ccccc2F)no1)NCCN1CCOCC1	4	14*	5	4	4	-6	-14	3
S=C(Cc1ccc(-c2ccccc2)cc1)N1CCOCC1	5	-4	-12	9.9*	8	-5	-7	-3
SMILES	ADAM17 inh	PLC-beta3 inh	Tn7 DDE FP	PLC-gamma1 inh	ADAM10 inh	Tn6 DDE FP	PLCg1 ctr	PLCb3 confirm
CCCCNS(=O)(=O)CC1NCc2cc(OC)ccc21 (centres undefined)	-17	-26	2	-22	-49	1	.	.
O=C(c1ccco1)N1CCN(Cc2cc(=O)c(OCc3ccc([N+](=O)[O-])cc3)co2)CC1	-1	4	-4	11*	4	3	-2	-3
COc1ccc(CNC(=O)c2cc(S(=O)(=O)N3CCCCC3)ccc2Cl)cc1OC	4	13*	-2	1	-11	-6	-4	3
COC(=O)[C@]12C[C@H](CC(=O)N3CCCC3)C(=O)N(Cc3cccc4ccccc34)C1=C[C@H](C1CCCC1)O[C@@H]2C	7	3	-10	4	11	-1	.	.
O=C(c1ccc(NC2=NC3CS(=O)(=O)CC3S2)cc1)N1CCN(Cc2ccccc2)CC1 (centres undefined)	0	-1	2	9.8*	0	3	-7	0
CC1(C)C=Cc2c(c3c(c4c(=O)c(-c5ccc(O)cc5)coc24)OC(C)(C)CC3)O1	4	-24	12	-19	0	-2	.	.
Cc1ccc(CN2CC(C(=O)NCCCn3nc(C)cc3C)CC2=O)cc1 (centres undefined)	2	-4	1	-1	-5	-1	.	.
O=C(c1cscn1)N1CCC(Oc2cccnc2)CC1	-4	2	-7	-1	-6	-6	.	.
COc1cccc(C(=O)NCCN2CCN(c3ccc(Cl)cc3)CC2)c1	7	7	-1	9.9*	13	-1	-6	-8
Cc1ccc(CN2CCN(/N=C/c3sccc3C)CC2)c(C)c1	2	7	-1	11*	-3	3	0	0
Cc1c[nH]c2cccc(-c3cccc4ccccc34)c12	-9	-32	6	-20	-20	-6	.	.
CCN1CCN(C(=O)CN(CCc2ccccc2)S(C)(=O)=O)CC1	1	3	3	9.9*	14	-1	-6	0
Cc1ccc(OCC(=O)NNC(=O)c2ccoc2C)c(Br)c1	-2	0	8	4	2	8	.	.
COC(=O)C1CN(Cc2ccc(OC)cc2)CCS(=O)(=O)N1Cc1cn(Cc2ccc(Cl)cc2)nn1 (centres undefined)	-4	0	7	2	-6	-9	.	.
